Experimental data: the EternaBench riboswitch data

System: MS2 coat protein
Test: apparent Kd, MS2 coat protein; higher = weaker binding; RNA-MaP array; FMN 200 µM where present
In short: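 In 100 mM Tris-HCl pH 7.5, 80 mM KCl, 4 mM MgCl2, BSA, DTT, yeast tRNA and Tween-20, SNAP-549-labelled MS2 coat protein was titrated from 0.7 or 1.5 nM, doubling to 3 µM, over designs transcribed by stalled E. coli RNA polymerase on Illumina sequencing-chip clusters. This was done first without ligand, then with ligand held constant. After green signal was normalised to red-channel RNA signal and control-cluster median Fmax, the apparent Kd was taken as the median of filtered per-cluster binding-curve fits.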

[1] = designed as: OFF switch for flavin mononucleotide, no ligand
[2] = ligand present: flavin mononucleotide, designed as: OFF switch for flavin mononucleotide

| Sequence | apparent Kd [1] | apparent Kd [2] | apparent Kd (designed as: ON switch for flavin mononucleotide, no ligand) | apparent Kd (ligand present: flavin mononucleotide, designed as: ON switch for flavin mononucleotide) |
| --- | --- | --- | --- | --- |
| UAUGUAUUCGUAGGAUAUCCGUUAAAACCAUGUGGAGAAGGACGAACAUGAGGAUCACCCAUGUAUCAUGGUGUAGACAAUUUU | 55.5 nM | 321 nM |  |  |
| GAUAAACAUGAGGAUCACCCAUGUCAGGAUAUGCGCUAGCUAGCUAGCUAGCUAGCUAGCAGAAGGGACACUAC | 19.5 nM | 35 nM |  |  |
| AGAUACUACGAGAAGGACAUGAGGAUCACCCAUGUAACCUGUAUCAGGAAUGUAGGAUAUCGUAGUAUCAGGAUCGUGAGAUCA | 6.79 nM | 7.82 nM |  |  |
| UAUAUGUCAGGAUAUCGAUUGGAGCGGAAUUUAGCUUUGGUCGAGAAGGGACAUGAGGAUCACCCAUGUUCAAC | 19.8 nM | 37.8 nM |  |  |
| CUGAUGUGAGGAUAUCAACGCCAUGUCUUUGACAUGGCGCAUGAGAAGGCACAUGAGGAUCACCCAUGUACUUC | 23.3 nM | 125 nM |  |  |
| UCGGCGCGAGGAUAUGCGGUUCCUUCUUCGGGCCGGAGCGUACAUGAGGAUCACCCAUGUAGAAGGCGCGCCGC | 13.6 nM | 15.3 nM |  |  |
| UGAGCUUCAGGAUAUAUAUGGCGACCGUGAGGUCGAAGGUUACAUGAGGAUCACCCAUGUAGAAGGGAAGUUCU | 34.5 nM | 187 nM |  |  |
| UUCCUGUCAGGAUAUGACUAGAUGCACGUUAGUGUGUUUACUUAGAAGGGACAUGAGGAUCACCCAUGUAGUCC | 36.2 nM | 33 nM |  |  |
| GGGUUGUGAGGAUAUUAGUUGUACGUCAAUAGACGUGUGGGUGAGAAGGCACAUGAGGAUCACCCAUGUUCCUG | 181 nM | 169 nM |  |  |
| ACAGCGGAGGCAGGAUAUCGCACAUGAGGAUCACCCAUGUGGUUAUUUACGGGUUGGUGGUCACGCGAGAAGGGCCAACCAUAA | 59 nM | 31.7 nM |  |  |
| UACAUUGCUUAGAAGGGAUAUAUAUAAUUUUAGUCAGGAUAUAGAUACAGUACAACAUGAGGACAUGAGGAUCACCCAUGUAUU |  |  | 25.9 nM | 18.4 nM |
| CUGACGAUGUAAGGAUAUGCUGAGGAUAACUCAGCAGAAGGUACAUGAGGAUCACCCAUGUAAUAAGAUCAAUAAUAACGUCAG | 15.3 nM | 32.1 nM |  |  |
| UAAUAAUAAUAAUAGCAGUAUUACAUGAGGAUCACCCAUGUAUAGGAUAUCGUCAGGAAUACUGUCGAGAAGGAUACAAACUGC | 20.7 nM | 28.7 nM |  |  |
| UGAUAGGACAGAGGAUAUACAUGCUAGAGAUACUAGCUAAAUUUCCUCACAUGAGGAUCACCCAUGUAGAAGGCUGUCCUAUCU | 19.4 nM | 378 nM |  |  |
| GGAUAGGACAGAGGAUAUACGUGCUAGAGAUACUAGCAAAUUUUCCUCACAUGAGGAUCACCCAUGUAGAAGGCUGUCCUAUCG | 24.6 nM | 511 nM |  |  |
| GGAGCAGGGUCAGGAUAUGUAGGUAGACGGCAAAUAGAAGGGACAUGAGGAUCACCCAUGUAACAUUAAAAUGAAGCAAGGGAG | 66.4 nM | 71.5 nM |  |  |
| ACUGGGCGCCGACCCAUGUCUAUGGAGGAUAUUACUGCCGGUAUCUCACAUGAGGAUCACCCAUGUAAGAAGGCCAUAAACACC | 19.5 nM | 221 nM |  |  |
| AUCGUUCGAGAGAAGGGAACAUGAGGAUCACCCAUGUUACCUCACCUGGUGACGGAACUCCAAGUUCAGGAUAUCUCGAGCAAU | 5.38 nM | 8.25 nM |  |  |
| GUCCGGAGGGAGAAGGGCUAGGAGGUCCAGCUUAUGUGUGUUGCAACAUGAGGAUCACCCAUGUAGCAGGAUAUCCCUUUUACA | 47 nM | 233 nM |  |  |
| AUUUUUAAGGUAGGAUAUAGUAUGAUGGUUUAAUUAGAAGGAUCUCACAUGAGGAUCACCCAUGUAAUAGGAUUACCCAUGUAU | 53.7 nM | 33.3 nM |  |  |
